Source: PubChem
This is a sample that favours compounds with a hit; in the whole collection about 2.4% have one here.
zVAD death inh = blocks zVAD induced death of L929 cells; viability rescue, % at 10 µM; 220,000 tested, 0.38% active; L929 zVAD necroptosis rescue, ATP luminescence, 24 h; with zVAD 60 µM;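 active = activation, scaled between plate controls, above about 75%, limit read from the data; inactive = activation under that limit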
Dynein transport = dynein cargo transport inhibition; z-score, hits read low; 220,000 tested, 0.47% active; 3617.4 mouse cells, GR-EGFP nuclear translocation imaging; test concentration mostly 20 µM; stimulated with dexamethasone, 1 µM; hits give low values;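 active = plate z-score of nuclear minus cytoplasmic receptor signal below a set negative limit, without overly bright fluorescence or cell loss, cut at about -3.5 in these data, passing the limit was not always enough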;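 also: z-score of nuclear minus cytoplasmic ring GR-EGFP intensity difference per well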
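Buffer or medium – tet-free medium with charcoal-stripped serum · Signal – automated 10x imaging of fixed Hoechst-stained cells · Also added – dexamethasone agonist, 1.0 µM final, for 30 min · Incubation – induction 48 h, compound 1 h, agonist 30 min · Read-out – GR-EGFP nuclear translocation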
Autophagy HCS = modulators of autophagy | MEF GFP-LC3 puncta imaging; test concentration mostly 10 µM | calls only at 10 µM (by protocol) | 190,000 tested, 0.98% active | AID 463193;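 active = percentage of spot-positive cells more than 3 SD above its plate mean, without a fluorescence outlier flag or 80% toxicity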
TNF necrop inh = TNF-alpha cell death inhibition in Jurkat FADD-/- cells. 220,000 tested, 0.068% active. activation (protection from cell death), % at 10 µM. Jurkat FADD-/- TNF necroptosis rescue, ATP luminescence, 24 h; 0 = TNF only, 100 = no-TNF cells. AID 463075;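 active = activation, meaning protection from cell death, of at least 50% relative to plate controls; inactive = activation below 50%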;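 also: necroptosis triggered by 40 ng/mL TNF-alpha added together with compound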
Hck Nef HTS = inhibitors of human Hck kinase activated by Nef; Recombinant Hck-YEEI plus Nef, Z-Lyte FRET kinase assay; inhibition, % at 20 µM; 220,000 tested, 0.68% active; AID 463187;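 active = Hck-Nef kinase inhibition above about 50%, limit read from the data; inactive = inhibition below that limit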
Mdm2 ligase inh = Mdm2 E3 ligase (human) inhibition; cell-based MDM2 ubiquitination luciferase reporter, 2 h; 0 = plate control, 100 = twice control, blank-subtracted; signal enhancement, % at 5 µM; 210,000 tested, 0.11% active; AID 1230;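 active = signal enhancement of 30% or more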;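 also: luminescence tracks abundance of the self-degrading MDM2-luciferase fusion protein; higher signal means inhibition of MDM2 E3 ligase activity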
Target sequence (Q00987 whole entry, looked up, the tested form may be a part): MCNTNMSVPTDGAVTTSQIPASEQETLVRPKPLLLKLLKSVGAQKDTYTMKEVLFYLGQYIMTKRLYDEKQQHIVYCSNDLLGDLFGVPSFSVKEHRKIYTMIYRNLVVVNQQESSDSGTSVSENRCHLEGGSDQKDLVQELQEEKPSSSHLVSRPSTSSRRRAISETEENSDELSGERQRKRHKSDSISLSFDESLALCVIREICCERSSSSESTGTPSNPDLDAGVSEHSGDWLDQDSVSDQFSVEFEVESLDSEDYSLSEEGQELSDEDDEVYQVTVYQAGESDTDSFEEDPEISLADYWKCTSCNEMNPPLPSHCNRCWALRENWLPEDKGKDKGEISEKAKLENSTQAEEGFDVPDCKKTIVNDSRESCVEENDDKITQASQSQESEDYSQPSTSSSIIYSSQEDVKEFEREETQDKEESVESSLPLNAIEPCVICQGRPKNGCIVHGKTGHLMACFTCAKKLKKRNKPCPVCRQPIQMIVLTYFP
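Assay system: stable mammalian line carrying autodegrading MDM2–luciferase fusion reporter; Input: 2000 cells in each well; Compound dosing: single-point 5 µM; Schedule: 2 h compound exposure at 37 °C; Signal: SteadyLite luciferase luminescence after 15 min room-temperature reagent incubation; Evaluation: % luminescence enhancement versus blank-corrected plate control mean; Benchmarks: plate controls and plate blanks.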
Hck-Nef confirm = confirmation of Hck-Nef kinase inhibitors | shares compounds with Hck Nef HTS | Recombinant Hck-YEEI:Nef, Z-Lyte FRET kinase assay | calls only at 10 µM | 1,300 tested, 28% active | AID 463188;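 active = average inhibition of at least 50%, with Z-scores no higher than 3 in both the phospho-tyrosine peptide and fluorescence counterscreens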
Of the large screens only hits and unclear results are named; the others gave an inactive call (follow-up assays come after a bar, where shown).

C/C(CC(=O)Nc1ccc(Cl)c(C(F)(F)F)c1)=N\NC(=O)c1cc2ccccc2cc1O	none
COc1ccc(OCC(=O)N/N=C(\C)CC(=O)Nc2cccc([N+](=O)[O-])c2)cc1	Mdm2 ligase inh 32
O=[N+]([O-])c1cc(C(F)(F)F)ccc1Sc1nccn1Cc1ccccc1	none
Cc1nc(COC(=O)c2c(C)nn(-c3ccccc3)c2C)cs1	none
NC(=S)n1[nH]c(-c2ccc([N+](=O)[O-])cc2)c(N=Nc2ccc(Cl)cc2)c1=O	Hck Nef HTS 71 | Hck-Nef confirm active
COc1cccc2cc(C(=O)NCC3CCCO3)c(=O)oc12 (configuration not stated)	none
Clc1ccc(-n2nnnc2Sc2ncnc3sccc23)cc1	Autophagy HCS active (no result: Mdm2 ligase inh)
c1coc(-c2nc(-c3ccco3)c(-c3ccco3)nc2-c2ccco2)c1	Hck Nef HTS 60 | Hck-Nef confirm inactive
O=C(CSc1nc2ccccc2n1CCc1ccccc1)c1ccc(O)c(O)c1	Hck Nef HTS 189 | Hck-Nef confirm active
COc1ccc(CCN=CC2=C(O)CCCC2=O)cc1OC	none
Cc1ccc(NC(=O)CSc2ncn[nH]2)cc1S(=O)(=O)N1CCOCC1	none
COCCNC(=O)Cn1c(=O)n(CCCCCC(=O)Nc2ccccc2)c(=O)c2sccc21	none
O=C(C1=NN[C@@H]2C(=O)N(c3cccc(C(F)(F)F)c3)C(=O)[C@H]12)c1cnccn1	Hck Nef HTS 52 (no result: Autophagy HCS) | Hck-Nef confirm inactive
CCCN1CCC(=O)N([C@H](CSc2ccc(OC)cc2)CC(C)C)CC1	none (no result: Autophagy HCS)
CC(=O)c1ccc2c(c1)C1C=CCC1C(C(=O)O)N2 (configuration not stated)	Hck Nef HTS 74 | Hck-Nef confirm active
COc1ccc(-c2noc(CSc3nc(-c4ccccc4)cc(=O)[nH]3)n2)cc1OC	Hck Nef HTS 54 | Hck-Nef confirm inactive
CCOC(=O)c1ccc2ncc(C(=O)OCC)c(Nc3ccc(N4CCOCC4)cc3)c2c1	Hck Nef HTS 73 | Hck-Nef confirm active
CCSc1nnc(NC(=O)c2ccco2)s1	Hck Nef HTS 101 | Hck-Nef confirm inactive
CCOC(=O)c1cnc2ccc(C(=O)OC)cc2c1Nc1ccc(C(=O)O)cc1	none
CCN(CC)c1ccc(/C=C2\C(=O)c3ccc(C(=O)O)cc3C2=O)cc1	Hck Nef HTS 64, Mdm2 ligase inh 79 (no result: zVAD death inh) | Hck-Nef confirm inactive
O=S(=O)(NCc1ccccc1)c1ccc(Cl)cc1	none
Cc1cccc(-c2ncc(S(=O)(=O)C(C)(C)C)c(N)n2)c1	none (no result: Autophagy HCS)
Cc1ccc(O)c(N=Cc2cc(Cc3ccccc3)cc([N+](=O)[O-])c2O)c1	Hck Nef HTS 62 | Hck-Nef confirm inactive
Cc1cc(C(=O)O)ccc1-c1ccc(/C=C2\NC(=O)N(Cc3ccccc3Cl)C2=O)o1	none
COC(=O)COc1ccc(C2Nc3c(Cl)ccc(C(=O)O)c3C3C=CCC32)cc1 (configuration not stated)	Hck Nef HTS 76 | Hck-Nef confirm inactive
CC(C)CCNC(=O)C(c1ccco1)N(Cc1ccccc1)C(=O)c1snc(C(N)=O)c1N (configuration not stated)	none
Cc1cc(C=C2C(=O)c3ccccc3C2=O)c(C)n1-c1cccc(C(=O)O)c1	Hck Nef HTS 74 | Hck-Nef confirm active
CCc1cc(=S)n2c([nH]c3ccccc32)c1C#N	Hck Nef HTS 71 | Hck-Nef confirm inactive
COc1ccc(OC)c(N2C(=O)CC(C(C)c3ccccc3)C2=O)c1 (configuration not stated)	none (no result: Mdm2 ligase inh)
O=C(Nc1ccc2ccccc2n1)Nc1cccs1	none (no result: Autophagy HCS)
O=c1oc2ccccc2cc1-c1nc(-c2cccs2)cs1	none
